Laboratory results from PubChem BioAssay.
Active and inactive are the calls of the source.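 Rule for the calls, unless noted: active = GFP response above 150% of the DMSO level; inconclusive = fewer than 70 events counted for a yeast strain; inactive = the rest.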

Columns and labels:
[1] = RPL19A-GFP modulators, yeast TOR pathway, confirmation, cell-based, S. cerevisiae, flow cytometry, cherry picks, mother/daughter gates (AID 2270;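 active = GFP response below 50% of the DMSO control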); conditions: S. cerevisiae RPL19A-GFP strain, 3 h, at 10 µM, stronger effect = lower value, 100 = same GFP as DMSO wells
[2] = LAP4-GFP expression modulators in yeast, confirmation, cell-based, cherry picks, flow cytometry, mother/daughter gates (AID 2271;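 active = GFP response above 150% of the DMSO control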;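 note: ratio of sample to DMSO plate mean so 100% equals DMSO level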); conditions: S. cerevisiae LAP4-GFP strain, 3 h, at 10 µM, stronger effect = higher value, 100 means same as DMSO control
Summary of the method: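 Material: Alexa Fluor 633-labelled Saccharomyces cerevisiae GFP-fusion strain, single-plex | Amount: Yeast cells seeded at OD600 of 0.2 | Buffer or medium: SC growth medium | Schedule: 3 h exposure, 30 °C | Measured by: HT flow cytometry, GFP fluorescence channel | Evaluation: % GFP response vs DMSO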

[3] = modulators of MEP2-GFP levels in yeast, confirmation, S. cerevisiae, flow cytometry GFP, cherry picks (AID 2272;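 active = GFP response above 150% of the DMSO control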;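 note: ratio of well signal to plate DMSO mean so 100% equals DMSO level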); conditions: S. cerevisiae MEP2-GFP strain, 3 h, at 10 µM, stronger effect = higher value
[4] = AGP1-GFP expression modulators, hit retest, confirmation, cell-based, flow cytometry, S. cerevisiae, cherry picks (AID 2273);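 note: median GFP channel fluorescence over the whole cell population gate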; conditions: S. cerevisiae AGP1-GFP strain, 3 h, at 10 µM
[5] = modulators of CIT2-GFP expression in yeast, confirmation, S. cerevisiae, GFP fusion, cherry picks, mother/daughter gates (AID 2274); conditions: S. cerevisiae CIT2-GFP strain, flow cytometry, 3 h, at 10 µM, stronger effect = higher value
[6] = measured here: daughter cell gate
[7] = measured here: mother cell gate
[8] = measured here: daughter cell gate response
[9] = measured here: mother cell gate response

SMILES	GFP response vs DMSO [1]	GFP response vs DMSO [1, 6] [%]	GFP response vs DMSO [1, 7] [%]	GFP response relative to DMSO [2]	GFP response relative to DMSO [2, 8] [%]	GFP response relative to DMSO [2, 9] [%]	GFP response vs DMSO [3]	GFP response, % of DMSO [4]	GFP response, % of DMSO [5]	GFP response, % of DMSO [5, 6] [%]	GFP response, % of DMSO [5, 7] [%]
O=C(Nc1ccccc1N1CCOCC1)c1ccc([N+](=O)[O-])o1	58.5% (inactive)	82.8	47.8	128% (inactive)	104	116	90.5% (inactive)	87.6% (inactive)	63.9% (inactive)	77.5	55.2
CC1=C(C)/C(=N\OS(=O)(=O)c2ccccc2)C=CC1=O	99.1% (inactive)	98.8	91.2	250% (active)	196	236	112% (inactive)	93.4% (inactive)	105% (inactive)	111	95.6
Cc1ccc(NC(=O)c2ccccc2O)cc1	103% (inactive)	102	102	100% (inactive)	95	99.5	110% (inactive)	101% (inactive)	104% (inactive)	106	99.1
Cc1cc(NC(=O)c2ccc3c(c2)OCCO3)ccc1NC(=O)c1cc2ccccc2o1	97.6% (inactive)	99.5	96.5	89.4% (inactive)	89.8	91.3	103% (inactive)	93.2% (inactive)	95.8% (inactive)	97.6	97.1
Nc1ccccc1NC(=O)c1ccccc1	101% (inactive)	103	99.8	98.9% (inactive)	96	99.5	106% (inactive)	98.4% (inactive)	101% (inactive)	103	103
CCOc1ccccc1N1CCN(C(=O)c2cccc(-c3ccc(O)cc3)c2)CC1	97% (inactive)	96.7	97.3	98.7% (inactive)	95.6	102	102% (inactive)	92.4% (inactive)	96.5% (inactive)	94.8	94.4
O=[N+]([O-])c1cnc(Sc2ccncn2)s1	102% (inactive)	105	99.2	166% (active)	148	182	141% (inactive)	111% (inactive)	113% (inactive)	124	102
Cc1ccn2c(NC3CCCCC3)c(-c3cccc(-c4cccc(Cl)c4)c3)nc2c1	95% (inactive)	92.1	95.8	110% (inactive)	102	112	108% (inactive)	92.5% (inactive)	93.5% (inactive)	98.3	88.6
CC1CCCCN1S(=O)(=O)c1ccc(C(=O)Nc2nnc(-c3ccccc3Cl)o2)cc1 (configuration not stated)	97.8% (inactive)	97.9	98.4	94.1% (inactive)	94.4	91.9	102% (inactive)	98.3% (inactive)	99.7% (inactive)	101	98.5
COc1ccc(-c2nc(NC(=O)c3cc(C(C)(C)C)nn3C)sc2C)cc1	98.7% (inactive)	100	99	98.9% (inactive)	101	99.5	103% (inactive)	100% (inactive)	104% (inactive)	103	104
CCCCC(=O)NNC(=S)NC(=O)c1ccc(C)cc1	116% (inactive)	111	111	249% (active)	204	233	134% (inactive)	100% (inactive)	119% (inactive)	114	110
Brc1ccc2c(c1)OCCOCCOc1cc(Br)ccc1OCCOCCOCCO2	99% (inactive)	98.4	96.9	126% (inactive)	123	126	111% (inactive)	92.7% (inactive)	96.9% (inactive)	97.2	93.8
